According to ChEMBL document CHEMBL3853327 (J Med Chem, 2016):

test system: Human immunodeficiency virus 1; experiment: Antiviral activity against HIV1 RES056 harboring reverse transcriptase K103N/Y181C double mutant infected in human MT4 cells assessed as protection against virus induced cytotoxicity after 5 days by MTT assay; assay type: functional, cell-based; conditions: Human immunodeficiency virus 1, RES056, MT4, 120 h
How it was run: (§1)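 MTT cytopathicity assay in MT-4 cells (6 × 10^5 cells/mL). Compounds serially diluted 5-fold in triplicate wells, run in parallel on infected and mock-infected cells. Virus added at 100−300 CCID50 per well. Viability read spectrophotometrically at 540 and 690 nm after 5 days, using the median OD of three wells.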

Point of comparison: `Cc1cc(C#N)cc(C)c1Oc1nc(NC2CCN(Cc3ccc(Br)cc3)CC2)nc2ccsc12`, EC50 2030 nM. Against it:
- COC(=O)c1ccc(CN2CCC(Nc3nc(Oc4c(C)cc(C#N)cc4C)c4sccc4n3)CC2)cc1 — 2.9-fold lower, 700 nM
- Cc1cc(C#N)cc(C)c1Oc1nc(NC2CCN(Cc3ccccc3C#N)CC2)nc2ccsc12 — 2.5-fold lower, 810 nM
- Cc1cc(C#N)cc(C)c1Oc1nc(NC2CCN(Cc3cccc(F)c3)CC2)nc2ccsc12 — 7-fold lower, 290 nM

test system: not listed separately; experiment: Antiviral activity against HIV2 ROD harboring reverse transcriptase infected in human MT4 cells assessed as protection against virus induced cytotoxicity after 5 days by MTT assay; assay type: functional, cell-based, Human immunodeficiency virus type 2 (ISOLATE ROD); conditions: Human immunodeficiency virus 2, MT4, 120 h
How it was run: as §1, with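 “wells. EC50 is the concentration giving 50% protection from viral cytopathogenicity.” for “wells.”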

`COC(=O)c1ccc(CN2CCC(Nc3nc(Oc4c(C)cc(C#N)cc4C)c4sccc4n3)CC2)cc1` and `Cc1cc(C#N)cc(C)c1Oc1nc(NC2CCN(Cc3ccc(Br)cc3)CC2)nc2ccsc12` cannot be ordered by EC50: > 41.4 µM for the first, > 24.3 µM for the second.

`Cc1cc(C#N)cc(C)c1Oc1nc(NC2CCN(Cc3ccccc3C#N)CC2)nc2ccsc12` and `Cc1cc(C#N)cc(C)c1Oc1nc(NC2CCN(Cc3cccc(F)c3)CC2)nc2ccsc12` cannot be ordered by EC50: > 5.78 µM for the first, > 76.7 µM for the second.

test system: not listed separately; experiment: Cytotoxicity against human mock-infected MT4 cells assessed as reduction in cell viability after 5 days by MTT assay; assay type: toxicity, cell-based; conditions: not given
How it was run: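 Mock-infected MT-4 cells (6 × 10^5 cells/mL at seeding) with serial 5-fold compound dilutions in triplicate wells. Viability read by MTT after 5 days, absorbance at 540 and 690 nm, median OD of three wells. CC50 is the concentration reducing OD540 of mock-infected cells by 50%.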

Point of comparison: `Cc1cc(C#N)cc(C)c1Oc1nc(NC2CCN(Cc3ccccc3C#N)CC2)nc2ccsc12`, CC50 at 120 h 5.79 µM. Against it:
- COC(=O)c1ccc(CN2CCC(Nc3nc(Oc4c(C)cc(C#N)cc4C)c4sccc4n3)CC2)cc1 — 7.2-fold higher, 41.4 µM
- Cc1cc(C#N)cc(C)c1Oc1nc(NC2CCN(Cc3cccc(F)c3)CC2)nc2ccsc12 — 13-fold higher, 76.7 µM
- Cc1cc(C#N)cc(C)c1Oc1nc(NC2CCN(Cc3ccc(Br)cc3)CC2)nc2ccsc12 — 4.2-fold higher, 24.3 µM

test system: not listed separately; experiment: Selectivity index, ratio of CC50 for human mock-infected MT4 cells to EC50 for HIV1 RES056 harboring reverse transcriptase K103N/Y181C double mutant infected in human MT4 cells; assay type: toxicity, cell-based; conditions: MT4 cells (mock-infected for CC50, HIV-1 infected for EC50)
How it was run: (§2)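 Selectivity index is CC50/EC50. CC50 is the concentration that reduces OD540 of mock-infected MT-4 cells by 50% in the 5-day MTT assay. EC50 is the 50% protection from virus-induced cytopathicity, measured in parallel on infected wells.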

Point of comparison: `Cc1cc(C#N)cc(C)c1Oc1nc(NC2CCN(Cc3ccccc3C#N)CC2)nc2ccsc12`, selectivity ratio 7. Against it:
- COC(=O)c1ccc(CN2CCC(Nc3nc(Oc4c(C)cc(C#N)cc4C)c4sccc4n3)CC2)cc1 — higher, 59
- Cc1cc(C#N)cc(C)c1Oc1nc(NC2CCN(Cc3cccc(F)c3)CC2)nc2ccsc12 — higher, 267
- Cc1cc(C#N)cc(C)c1Oc1nc(NC2CCN(Cc3ccc(Br)cc3)CC2)nc2ccsc12 — higher, 12

test system: Human immunodeficiency virus 1; experiment: Antiviral activity against wild type HIV1 3B harboring reverse transcriptase infected in human MT4 cells assessed as protection against virus induced cytotoxicity after 5 days by MTT assay; assay type: functional, cell-based; conditions: Human immunodeficiency virus 1, 3B, MT4, 120 h; how it was run: as §1

Point of comparison: `Cc1cc(C#N)cc(C)c1Oc1nc(NC2CCN(Cc3ccc(Br)cc3)CC2)nc2ccsc12`, EC50 26.6 nM. Against it:
- COC(=O)c1ccc(CN2CCC(Nc3nc(Oc4c(C)cc(C#N)cc4C)c4sccc4n3)CC2)cc1 — 8.2-fold lower, 3.25 nM
- Cc1cc(C#N)cc(C)c1Oc1nc(NC2CCN(Cc3ccccc3C#N)CC2)nc2ccsc12 — 4.7-fold lower, 5.71 nM
- Cc1cc(C#N)cc(C)c1Oc1nc(NC2CCN(Cc3cccc(F)c3)CC2)nc2ccsc12 — 6-fold lower, 4.4 nM

test system: not listed separately; experiment: Selectivity index, ratio of CC50 for human mock-infected MT4 cells to EC50 for wild type HIV1 3B harboring reverse transcriptase infected in human MT4 cells; assay type: toxicity, cell-based; conditions: MT4 cells (mock-infected for CC50, HIV-1 infected for EC50); how it was run: as §2

Point of comparison: `Cc1cc(C#N)cc(C)c1Oc1nc(NC2CCN(Cc3ccc(Br)cc3)CC2)nc2ccsc12`, selectivity ratio 916. Against it:
- COC(=O)c1ccc(CN2CCC(Nc3nc(Oc4c(C)cc(C#N)cc4C)c4sccc4n3)CC2)cc1 — higher, 12700
- Cc1cc(C#N)cc(C)c1Oc1nc(NC2CCN(Cc3ccccc3C#N)CC2)nc2ccsc12 — higher, 1010
- Cc1cc(C#N)cc(C)c1Oc1nc(NC2CCN(Cc3cccc(F)c3)CC2)nc2ccsc12 — higher, 17500
